From ChEMBL document CHEMBL1156332, “Polysubstituted pyrazoles, part 6. Synthesis of some 1-(4-chlorophenyl)-4-hydroxy-1H-pyrazol-3-carbonyl derivatives linked to nitrogenous heterocyclic ring systems as potential antitumor agents” (2010)

Columns and labels:
Type in all cases: functional
CCRF-CEM = test: Growth inhibition of human CCRF-CEM cells after 48 hrs by sulforhodamine B assay
Procedure, shortened: (§1)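 NCI 60-line panel, five concentrations (0.01–100 µM) from DMSO stock diluted in medium with gentamicin. Cells were plated 24 h before dosing, with time-zero plates fixed at drug addition, then exposed 48 h at 37 °C, 5% CO₂. Adherent cells were fixed with cold TCA (10% final) and suspension cells with 16% TCA. Staining used 0.4% SRB, solubilised in 10 mM Tris and read at 515 nm. GI₅₀ was taken from log concentration–% growth curves.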

HL-60(TB) = test: Growth inhibition of human HL-60(TB) cells after 48 hrs by sulforhodamine B assay; conditions: HL-60, 48 h
Procedure, shortened: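 NCI 60-cell panel. Cells were preincubated 24 h at 37 °C in 5% CO2, then time-zero plates were TCA-fixed. Drugs were dissolved in DMSO and given at five concentrations (10-fold or half-log dilutions) for 48 h. Suspension cells were fixed with TCA (16% final), stained with 0.4% SRB and read at 515 nm. GI50 is the concentration giving 50% decrease in net growth, taken from log concentration–growth curves.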

A549 = test: Growth inhibition of human A549 cells after 48 hrs by sulforhodamine B assay; conditions: A549, 48 h; procedure, shortened: as §1
EKVX = test: Growth inhibition of human EKVX cells after 48 hrs by sulforhodamine B assay; procedure, shortened: as §1
HOP-62 = test: Growth inhibition of human HOP62 cells after 48 hrs by sulforhodamine B assay; conditions: HOP-62, 48 h; procedure, shortened: as §1
HOP-92 = test: Growth inhibition of human HOP92 cells after 48 hrs by sulforhodamine B assay; conditions: HOP-92, 48 h; procedure, shortened: as §1
NCI-H460 = test: Growth inhibition of human NCI-H460 cells after 48 hrs by sulforhodamine B assay; conditions: NCI-H460, 48 h; procedure, shortened: as §1
HCT-116 = test: Growth inhibition of human HCT116 cells after 48 hrs by sulforhodamine B assay; conditions: HCT-116, 48 h; procedure, shortened: as §1
HT-29 = test: Growth inhibition of human HT-29 cells after 48 hrs by sulforhodamine B assay; conditions: HT-29, 48 h; procedure, shortened: as §1
KM12 = test: Growth inhibition of human KM12 cells after 48 hrs by sulforhodamine B assay; conditions: KM12, 48 h; procedure, shortened: as §1
SW-620 = test: Growth inhibition of human SW620 cells after 48 hrs by sulforhodamine B assay; conditions: SW-620, 48 h
Procedure, shortened: (§2)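 Adherent lines plated and held 24 h at 37 °C, 5% CO2, 100% humidity; time-zero plates TCA-fixed at drug addition. Drugs from DMSO stocks were made into five concentrations by 10-fold or half-log serial dilution and applied for 48 h continuous exposure. Cells were fixed with cold TCA (10% final) for 60 min at 4 °C, then stained with 0.4% SRB in 1% acetic acid for 10 min. Dye was solubilized in 10 mM Tris base and read at 515 nm. GI50 was taken from log concentration–growth curves.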

SF-268 = test: Growth inhibition of human SF268 cells after 48 hrs by sulforhodamine B assay; conditions: SF-268, 48 h; procedure, shortened: as §1
SNB-19 = test: Growth inhibition of human SNB19 cells after 48 hrs by sulforhodamine B assay; conditions: SNB-19, 48 h; procedure, shortened: as §2
LOX IMVI = test: Growth inhibition of human LOXIMVI cells after 48 hrs by sulforhodamine B assay; procedure, shortened: as §1
M14 = test: Growth inhibition of human M14 cells after 48 hrs by sulforhodamine B assay; conditions: M14, 48 h; procedure, shortened: as §1
SK-MEL-28 = test: Growth inhibition of human SK-MEL-28 cells after 48 hrs by sulforhodamine B assay; conditions: SK-MEL-28, 48 h; procedure, shortened: as §2
UACC-257 = test: Growth inhibition of human UACC257 cells after 48 hrs by sulforhodamine B assay; conditions: UACC-257, 48 h; procedure, shortened: as §2
UACC-62 = test: Growth inhibition of human UACC62 cells after 48 hrs by sulforhodamine B assay; conditions: UACC-62, 48 h; procedure, shortened: as §2
IGROV-1 = test: Growth inhibition of human IGROV1 cells after 48 hrs by sulforhodamine B assay; conditions: IGROV-1, 48 h; procedure, shortened: as §1
OVCAR-3 = test: Growth inhibition of human OVCAR-3 cells after 48 hrs by sulforhodamine B assay; conditions: OVCAR-3, 48 h; procedure, shortened: as §1
OVCAR-5 = test: Growth inhibition of human OVCAR5 cells after 48 hrs by sulforhodamine B assay; conditions: OVCAR-5, 48 h; procedure, shortened: as §1
786-0 = test: Growth inhibition of human 786-0 cells after 48 hrs by sulforhodamine B assay; conditions: 786-0, 48 h; procedure, shortened: as §1
A498 = test: Growth inhibition of human A498 cells after 48 hrs by sulforhodamine B assay; conditions: A498, 48 h; procedure, shortened: as §1
SN12C = test: Growth inhibition of human SN12C cells after 48 hrs by sulforhodamine B assay; procedure, shortened: as §2
UO-31 = test: Growth inhibition of human UO31 cells after 48 hrs by sulforhodamine B assay; conditions: UO-31, 48 h; procedure, shortened: as §2
MCF7 = test: Growth inhibition of human MCF7 cells after 48 hrs by sulforhodamine B assay; conditions: MCF7, 48 h; procedure, shortened: as §1
NCI/ADR-RES = test: Growth inhibition of human NCI/ADR-RES cells after 48 hrs by sulforhodamine B assay; procedure, shortened: as §1
MDA-MB-435 = test: Growth inhibition of human MDA-MB-435 cells after 48 hrs by sulforhodamine B assay; conditions: MDA-MB-435, 48 h; procedure, shortened: as §1
BT-549 = test: Growth inhibition of human BT549 cells after 48 hrs by sulforhodamine B assay; conditions: BT-549, 48 h; procedure, shortened: as §1
T47D = test: Growth inhibition of human T47D cells after 48 hrs by sulforhodamine B assay; procedure, shortened: as §2
MDA-MB-468 = test: Growth inhibition of human MDA-MB-468 cells after 48 hrs by sulforhodamine B assay; conditions: MDA-MB-468, 48 h; procedure, shortened: as §1
[1] = Cytotoxicity against human lung cancer cells after 48 hrs by sulforhodamine B assay; conditions: Cancer cell lines
Procedure, shortened: (§3)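 NCI five-dose screen: about 60 human tumour lines grouped into nine subpanels were plated and incubated 24 h before dosing. Compounds went in as DMSO stock and were diluted in medium to five final concentrations (0.01–100 µM). Exposure was 48 h continuous at 37 °C, 5% CO₂, followed by TCA fixation and SRB staining read at 515 nm. Per-line GI₅₀, TGI and LC₅₀ came from log concentration–% growth curves, averaged per subpanel as MG-MID.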

[2] = Cytotoxicity against human colon cancer cells after 48 hrs by sulforhodamine B assay; conditions: Cancer cell lines; procedure, shortened: as §3
[3] = Cytotoxicity against human CNS cancer cells after 48 hrs by sulforhodamine B assay; conditions: Cancer cell lines; procedure, shortened: as §3
[4] = Cytotoxicity against human melanoma cells after 48 hrs by sulforhodamine B assay; conditions: Melanoma cell; procedure, shortened: as §3
[5] = Cytotoxicity against human ovarian cancer cells after 48 hrs by sulforhodamine B assay; conditions: Cancer cell lines; procedure, shortened: as §3
[6] = Cytotoxicity against human prostate cancer cells after 48 hrs by sulforhodamine B assay; conditions: Cancer cell lines; procedure, shortened: as §3
[7] = Cytotoxicity against human breast cancer cells after 48 hrs by sulforhodamine B assay; conditions: Cancer cell lines; procedure, shortened: as §3

O=C1CC(=O)N(C(=O)c2nn(-c3ccc(Cl)cc3)cc2O)N1
GI50 (CCRF-CEM): 420 nM
GI50 (HL-60(TB)): 770 nM
GI50 (A549): 360 nM
GI50 (EKVX): 850 nM
GI50 (HOP-62): 510 nM
GI50 (HOP-92): 500 nM
GI50 (NCI-H460): 310 nM
GI50 (HCT-116): 340 nM
GI50 (HT-29): 580 nM
GI50 (KM12): 1160 nM
GI50 (SW-620): 2320 nM
GI50 (SF-268): 510 nM
GI50 (SNB-19): 510 nM
GI50 (LOX IMVI): 1370 nM
GI50 (M14): 710 nM
GI50 (SK-MEL-28): 5.26 µM
GI50 (UACC-257): 1860 nM
GI50 (UACC-62): 390 nM
GI50 (IGROV-1): 380 nM
GI50 (OVCAR-3): 930 nM
GI50 (OVCAR-5): 8.08 µM
GI50 (786-0): 3.77 µM
GI50 (A498): 110 nM
GI50 (SN12C): 500 nM
GI50 (UO-31): 550 nM
GI50 (MCF7): 1560 nM
GI50 (NCI/ADR-RES): 940 nM
GI50 (MDA-MB-435): 330 nM
GI50 (BT-549): 370 nM
GI50 (T47D): 450 nM
GI50 (MDA-MB-468): 720 nM
GI50 [1]: 510 nM
TGI [1]: 80.3 µM
GI50 [2]: 1510 nM
TGI [2]: 86.2 µM
GI50 [3]: 330 nM
TGI [3]: 87.9 µM
GI50 [4]: 1600 nM
TGI [4]: 50.1 µM
CC50 ([4]; read-out: LC50 (the source's name)): 85.2 µM
GI50 [5]: 1080 nM
TGI [5]: 84 µM
GI50 [6]: 670 nM
GI50 [7]: 820 nM
TGI [7]: 79.6 µM
